Most compounds without a hit are left out; they make up all but 5.1% or so of the library.
STAT3 activator – IL-6 driven STAT3 reporter potentiators, primary screen, U3A cells, luciferase, luminescence, MLSCN library; IL-6 STAT3-luciferase reporter; 100% = signal with IL-6 EC80 alone; activation (% of control), % at 5.6 µM; 190,000 compounds, 0.91% hits; AID 871, 2007;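 active = activation above the screen-wide mean of compound activation plus 3 SD, cut at about 130% in these data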;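 note: 0% = background luminescence of wells with medium and substrate only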
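Test system: STAT3-luciferase reporter U3A cells; Detection: reporter luminescence signal; Times: 1 h compound pre-exposure, 6 h IL-6 stimulation, 37 °C; Benchmarks: IL-6-only high control; Also added: IL-6 stimulus at 33 ng/mL final.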
STAT3 inh-1 – IL-6 driven STAT3 reporter inhibitors, primary screen, U3A cells, luciferase, luminescence, MLSCN library | inhibition, % at 5.5 µM | IL-6 STAT3-luciferase reporter; host cell line lacks STAT1 | 190,000 compounds, 0.89% hits | AID 862, 2007;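 active = inhibition above the mean inhibition across all screened compounds plus 3 SD, cut at about 44% in these data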;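 note: 0% = DMSO only wells and 100% = 100 µM nifuroxazide control wells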
STAT1 act – STAT1 signaling activators, primary screen, cell-based, HTS, luciferase reporter | NIH 3T3 STAT1-luciferase reporter, IFN-gamma, luminescence; 100% = IFN-gamma alone, no compound | activation (% of control), % at 5.5 µM | 200,000 compounds, 2.6% hits;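 active = activation above the screen-wide mean activation plus 3 SD, cut at about 130% in these data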;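 note: raw ratio to IFN-gamma control signal so 100% means no change and 0% no light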
NF-kB expr up – activators of NF-kB expression in neurons, primary screen, cell-based, HTS; human neuronal cells, NF-kB reporter expression; stronger effect = higher value; fold change at 12.5 µM; 190,000 compounds, 1.6% hits; AID 1239, 2008; in the data active = fold change above about 3.3
STAT1 blocker – STAT1 signaling inhibitors, primary screen, cell-based, HTS, luciferase reporter | NIH 3T3 STAT1-luciferase reporter, IFN-gamma, luminescence | inhibition, % at 5.5 µM | 200,000 compounds, 0.35% hits | AID 920, 2007;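 active = inhibition above a set limit, the mean inhibition across all tested compounds plus 3 SD, cut at about 34% in these data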;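 note: 0% = IFN-gamma with DMSO and 100% = IFN-gamma with 300 µM nifuroxazide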
APP 5'UTR act – activators of APP 5'UTR luciferase reporter, primary screen, SH-SY5Y cells; SH-SY5Y APP 5'UTR luciferase reporter, luminescence; zero percent = DMSO vehicle wells; activation, % at 2 µM; 190,000 compounds, 1% hits; AID 1276, 2008;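 active = activation above a set limit, based on mean plus 3 SD of controls, cut at about 140% in these data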
STAT3 inh-2 – STAT3 reporter inhibitors, retest of hits, confirmation, U3A cells, luciferase, luminescence; shares compounds with STAT3 inh-1; IL-6 STAT3 luciferase reporter; cell line lacks STAT1; 1,200 compounds, 45% hits; inhibition, % at 5.7 µM;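 active = inhibition above the hit cutoff computed for the primary STAT3 screen, cut at about 44% in these data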;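 note: 0% = IL-6 plus DMSO and 100% = IL-6 plus nifuroxazide control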
NFkB inh 2 – NF-kB reporter inhibitors in human cells, confirmation, counter-screen for STAT3 inhibitor project, cell-based, HEK293T, luciferase, TNF-alpha stimulus | 1,200 compounds, 36% hits | TNF-alpha induced | inhibition, % at 5.7 µM | AID 1308, 2008 | shares compounds with STAT3 inh-1;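 active = inhibition above the mean of solvent-only control wells plus 3 SD, cutoff set per campaign, cut at about 13% in these data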;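 note: 0% = TNF-alpha with DMSO and 100% = TNF-alpha with MG high control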
STAT1 inh STAT3c – STAT1 reporter inhibitors, IFN-gamma induced, confirmation, counter-screen for STAT3 inhibitor project, cell-based, NIH 3T3, luciferase luminescence; shares compounds with STAT3 inh-1; NIH 3T3 STAT1-luciferase reporter; inhibition, % at 5.7 µM; 1,200 compounds, 27% hits; AID 1317, 2008;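 active = inhibition above the mean plus 3 SD of solvent-only control wells, limit set per screening run, cut at about 16% in these data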;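 note: 0% = DMSO with IFN-gamma and 100% = nifuroxazide control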
* marks the source's active call; other numbers are inactive results; x = no result given.

SMILES	STAT3 activator	STAT3 inh-1	STAT1 act	NF-kB expr up	STAT1 blocker	APP 5'UTR act	STAT3 inh-2	NFkB inh 2	STAT1 inh STAT3c
COc1ccc(NS(=O)(=O)c2ccc(NC(=O)c3ccc(CN4CCOCC4)cc3)cc2)cc1	39	73*	81	0.84	20	-7	66*	16*	14
CCN(CC)S(=O)(=O)c1ccc(NC(=O)c2ccc(CN3CCOCC3)cc2)cc1	47	66*	88	0.74	11	-31	80*	26*	7
Cc1c(NC(=S)SCc2ccccc2)c(=O)n(-c2ccccc2)n1C	106	-6	102	1.6	-3	-8	x	x	x
O=C(Nc1ccccc1C(=O)NCc1ccccc1)c1ccccc1Br	103	0	100	0.78	0	20	x	x	x
COc1cccc(NC(=S)NCc2cccs2)c1	106	-3	111	1.6	-13	-3	x	x	x
CCCc1nnc(NC(=O)CCC(=O)N2CCN(CCOc3ccc(C)cc3)CC2)s1	62	50*	91	0.74	10	12	40	2	1
OCCN(/C=N/c1nc(-c2ccc(Br)cc2)cs1)CCO	96	11	116	1.8	-17	42	x	x	x
Cc1ccn2cc(-c3ccc4c(c3)NC(=O)CO4)nc2c1	66	46*	114	1.1	-18	120	19	-25	-76
CC(=O)c1cn(CC(=O)Nc2ccc(C)cc2C)c2ccccc12	51	62*	73	1	26	-14	61*	12	22*
O=C(Nc1ccc2c(c1)OCCO2)c1ccccc1F	57	52*	122	5.2*	-24	146*	17	-23	-71
CC1CN(C(=S)NC(=O)C2CCCCC2)CC(C)O1 (stereo not given)	107	-11	112	1.3	-14	0	x	x	x
O=C(COC(=O)c1cccnc1Cl)Nc1nc(-c2ccccc2)cs1	77	30	110	1.4	-11	17	x	x	x
Cc1cc(C)nc(SC2=CS(=O)(=O)c3ccccc32)n1	82	26	78	1	24	-8	x	x	x
Cc1ccc2nc(-c3ccc(NC(=O)C4CCCO4)cc3)[nH]c2c1 (stereo not given)	41	72*	95	3.8*	6	115	32	-4	-104
C=CCN(Cc1cn(C)nc1-c1cccc(Cl)c1)C1CCS(=O)(=O)C1 (stereo not given)	112	-9	105	1.1	-7	21	x	x	x
O=C(Nc1ccc2c(c1)OCO2)Nc1cnccn1	90	16	118	1.8	-19	20	x	x	x
C=CCN(CC(=O)O)S(=O)(=O)c1ccccc1C(F)(F)F	101	1	108	1.4	-10	-10	x	x	x
c1ccc(-n2nnc3c(N4CCOCC4)ncnc32)cc1	32	81*	90	2.5	11	148*	40	2	-53
Cc1nn2c(-c3cccc(NC(=O)CSc4nc5ccccc5o4)c3)nnc2c2ccccc12	74	34	92	0.49	9	18	x	x	x
CC1CCCCC1NS(=O)(=O)c1ccc(S(=O)(=O)NCc2ccncc2)cc1 (stereo not given)	44	73*	77	0.79	26	1	48*	9	12
O=C(Oc1ccccc1N1C(=O)C2CCCCC2C1=O)c1ccccc1 (stereo not given)	50	68*	89	1.2	12	23	46*	4	-16
CCCOc1ccc(CSc2nc3ccccc3[nH]2)cc1	50	59*	92	3.5*	9	125	48*	-1	-16
CCCCn1c2c(c(=N)c3c1CCC3)CCC2	63	53*	78	0.51	24	0	33	-1	22*
CCc1nc(Nc2ccc(OC)c(OC)c2)c2nnn(Cc3ccccc3Cl)c2n1	46	67*	78	1.4	24	-10	58*	17*	19*
O=C(Nc1ccc(-c2nc3ccccc3o2)cc1)c1ccc(N2C(=O)C3C4C=CC(C4)C3C2=O)cc1 (stereo not given)	38	74*	91	1.1	7	x	68*	17*	-11
SMILES	STAT3 activator	STAT3 inh-1	STAT1 act	NF-kB expr up	STAT1 blocker	APP 5'UTR act	STAT3 inh-2	NFkB inh 2	STAT1 inh STAT3c
O=S(=O)(c1ccccc1)N1CCC(O)(CSc2ccc(Cl)cc2)CC1	40	76*	90	0.89	11	-2	47*	17*	4
O=C(CCn1c(=O)oc2ccccc21)NCCCN1CCCC1=O	104	-5	107	0.99	-6	0	x	x	x
Cc1cc(Br)ccc1SCC(=O)OCC(=O)Nc1ncc(C(F)(F)F)cc1Cl	109	-8	103	1	-3	4	x	x	x
CC(C)(C)c1ccc(C(=O)CSc2n[nH]c(=O)[nH]c2=O)cc1	93	15	105	1.4	-5	-17	x	x	x
Brc1ccc(/C=C/C=N/Nc2nc3ccccc3s2)cc1	113	-7	121	1.3	-23	8	x	x	x
CC(=O)Nc1sc2c(c1C(N)=O)CCC2	95	7	94	0.82	1	-10	x	x	x
O=C(CCS(=O)(=O)c1ccc(Br)cc1)Nc1ccccn1	96	9	103	1.1	-4	14	x	x	x
O=[N+]([O-])c1ccc(N/N=C/c2sc(N3CCOCC3)nc2-c2ccccc2)c(S(=O)(=O)Nc2ccc(Cl)cc2)c1	31	81*	90	1.1	10	-6	71*	48*	54*
Cc1cc2ncc(C(=O)Nc3ccsc3C(=O)O)c(C)n2n1	100	12	95	1.5	5	5	x	x	x
Cn1cc(CN2CCc3c([nH]c4ccccc34)C2C2CCCCC2)cn1 (stereo not given)	130	-32	96	1.1	2	-3	x	x	x
CCN(CC)c1ccc(C(=O)OCC(=O)Nc2ccc3[nH]c(=O)[nH]c3c2)cc1	106	-2	106	0.99	-8	-20	x	x	x
O=C(NC(=S)Nc1cc(C(F)(F)F)ccc1N1CCOCC1)c1sc2ccccc2c1Cl	89	15	89	0.75	12	22	x	x	x

Source: PubChem (several laboratories)
